# Experimental data gathered from unrelated publications.
# Protocols differ between the studies behind these lines.
# Read-out: cell growth or viability
Structure (SMILES),cell line,technique,tested at,time,measurement,value
COc1cccc2c1C(=O)c1c(O)c3c(c(O)c1C2=O)C[C@@](O)(C(=O)CO)C[C@@H]3O[C@H]1C[C@H](N)[C@H](O)[C@H](C)O1,HFF-1,resazurin,,72 h,CC50,0.468 µM
O=C(O)c1ccc(P(c2ccccc2)c2ccccc2)cc1,NIH3T3,resazurin,,18 h,CC50,210 µg/mL
O=C(CCl)Cn1nnc(-c2ccccc2)c1COC(=O)NCc1ccccc1,HFF-1,ATP luminescence,,48 h,CC50,20 µM
COc1ccc(S(=O)(=O)ON=C2C=C(C)C(=O)C(C)=C2)cc1,PC-3,,,,CC50,4.74 µM
N=C(N)NCc1ccc(NC(=O)c2ccc(C(=O)Nc3ccc(C4=CCN(C(=N)N)CC4)nn3)cc2)cc1,NIH3T3,MTS,,24 h,CC50,231 µM
COc1cc(OC)cc([C@H]2C[C@@H](C)OC(=O)c3cc4ccccn4c32)c1 (racemic),HFF-1,resazurin,,72 h,CC50,> 100 µM
CCCCCCCCCCCCCCCc1ccc(CP(=O)(O)O)cc1,Mm1,trypan blue,10 µM,20 h,viability,> 93%
N=C(N)NCc1ccc(NC(=O)c2ccc(C(=O)Nc3ccc(C4=CCN(C(=N)N)CC4)cc3)cn2)cc1,NIH3T3,MTS,,24 h,CC50,> 1170 µM
